Experiments:
[1] = test system: THP1 macrophages and differentiated HL60 neutrophils; experiment: Transwell chemotaxis assay, recruitment by N protein-expressing HFL-1 cells; assay type: cell-based, human; conditions: 20 μM
Summary of the method: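 HFL-1 cells in 24-well plates transfected with plasmids for 12 h, then switched to serum-free Ham's F12 for a further 24 h. THP-1 macrophages seeded in the upper transwell chamber and incubated 16 h. Non-migrated cells removed with a swab; migrated cells stained with crystal violet.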

[2] = test system: N protein-induced pulmonary fibrosis; experiment: N protein; assay type: in vivo, C57BL/6J mice; conditions: 10 mg/kg weekly for 30 days
Summary of the method: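 Male C57BL/6J mice (8 weeks) given N protein-expressing AAV or control AAV intranasally in 50 µL PBS. From day 4, test compound 10 mg/kg in saline given i.p. weekly. Sacrificed at day 30; n = 6 per group. Lung Smad3 phosphorylation assessed by western blot.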

[3] = test system: Smad3 phosphorylation; experiment: Nocodazole-induced Smad3 phosphorylation; assay type: cell-based, human; conditions: HFL-1, LX-2, and AC-16 cells; nocodazole 100 ng/mL, 12 h
[4] = test system: Smad3 phosphorylation; experiment: N protein-induced Smad3 phosphorylation/activation in HFL-1 cells; assay type: cell-based, human
[5] = test system: Smad2/3 nuclear translocation; experiment: Smad2/3 nuclear translocation in HFL-1 cells; assay type: cell-based, human; conditions: 24 h
Summary of the method: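 HFL-1 cells expressing N protein treated with test compound for 24 h. Fixed in 4% formaldehyde and blocked in PBS with 3% BSA and 0.2% Triton X-100. Primary antibody overnight at 4°C; secondary antibody 1 h at room temperature in the dark; nuclei stained with DAPI for 10 min. Smad2/3 localization imaged by confocal microscopy.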

[6] = test system: N protein-TβRI, TβRI-TβRII, TβRI-FKBP12 interactions; experiment: Co-IP, interactions N protein-TβRI, TβRI-TβRII, TβRI-FKBP12; assay type: cell-based, human; conditions: HFL-1 cells
Summary of the method: (§1)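 HFL-1 cells transfected with an N protein plasmid using ViaFect. Lysates incubated 3 h with primary antibody plus protein G-Sepharose beads. Beads washed three times with NP-40 lysis buffer. Immunoprecipitates boiled in SDS loading buffer, resolved by SDS-PAGE, transferred to PVDF and probed; bands detected by enhanced chemiluminescence.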

[7] = molecular target: Smad3 (Homo sapiens, UniProt P84022); experiment: ITC assay, RMY-205 binding to Smad3
Summary of the method: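 Isothermal titration calorimetry. Sample cell loaded with GST-Smad3 at 20 µM; injector loaded with test compound at 0.2 mM. Compound titrated stepwise into the Smad3 solution, with PBS as control. Heat changes analyzed to derive binding.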

[8] = molecular target: TβRI polymerization (Homo sapiens, UniProt P36897); experiment: Crosslinking assay, N protein-induced TβRI polymerization; assay type: cell-based; conditions: HFL-1 cells, 24 h
[9] = test system: TGF-β/Smad signaling; experiment: TGF-β-induced Smad3 phosphorylation and α-SMA/COL1A1 expression in cell lines; assay type: cell-based, human; conditions: 36 h
[10] = molecular target: Smad2 (Homo sapiens, UniProt Q15796); experiment: ITC assay, binding to Smad2; conditions: GST-tagged protein
[11] = test system: α-SMA; experiment: N protein-induced α-SMA/COL1A1 expression; assay type: cell-based, human
Summary of the method: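 HFL-1 cells transfected with N protein plasmid, then exposed to test compounds (10 µM for derivative comparison; otherwise varied times and doses). α-SMA and COL1A1 measured by western blot, normalized to tubulin. For collagen secretion, culture medium concentrated, held 16 h at 4°C and centrifuged; pellet dissolved in 0.05 M acetic acid, stained with Sirius red, washed, extracted, and read at 530 nm.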

[12] = test system: Adriamycin-induced renal fibrosis; experiment: Adriamycin-induced renal fibrosis mouse model; assay type: in vivo, C57BL/6J mice; conditions: 3 mg/kg intraperitoneally daily, 7 days
[13] = test system: primary bone marrow-derived macrophages (BMDMs) and primary neutrophils; assay type: cell-based; conditions: mouse primary lung fibroblasts expressing N protein, 20 μM
Summary of the method: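 BMDMs: mouse tibial marrow flushed, red cells lysed, filtered at 40 µm, cultured 8 days in DMEM with 25% L929-conditioned medium. Neutrophils: isolated from marrow on a Percoll gradient (52/64/72%) at 1,545 g for 30 min at room temperature; 64/72% interface collected. Migration of both cell types toward N protein-expressing primary lung fibroblasts assessed.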

[14] = test system: CAGA luciferase reporter gene (a Smad3/4-dependent reporter); experiment: CAGA luciferase reporter; assay type: cell-based, human; conditions: 20 μM, Smad3-dependent manner
Summary of the method: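 Cells co-transfected with a CAGA luciferase reporter (Smad3/4-dependent), a β-galactosidase expression vector and other plasmids, including N protein. Lysed 24 h after transfection; luciferase and β-gal activities measured. Luciferase activity normalized to β-gal to correct for transfection efficiency.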

[15] = molecular target: TβRI (Homo sapiens, UniProt P36897); experiment: ITC assay, binding to TβRI; conditions: GST-tagged protein
[16] = molecular target: TβRI-Smad2 interaction (Homo sapiens, UniProt Q15796); experiment: Co-IP, N protein-induced TβRI-Smad2 interaction; assay type: cell-based; conditions: coIP
Summary of the method: as §1

[17] = molecular target: MH1-MH2 interaction (Homo sapiens, UniProt P84022); experiment: coIP and GST pull-down, MH1-MH2 interaction of Smad3; assay type: biochemical; conditions: coIP assay, GST pull-down assay
Summary of the method: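 GST-tagged proteins expressed in E. coli BL21 and purified on glutathione-sepharose; His-tagged proteins purified on Ni-NTA. GST or GST-fusion bound to glutathione beads in PBS for 1 h at 4°C, washed with PBS, then with modified NP-40 buffer. CoIP: lysates incubated 3 h with antibody plus protein G-Sepharose, washed, and immunoblotted.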

[18] = test system: Smad3 binding to promoters; experiment: ChIP assay, Smad3 binding to cytokine gene promoters in HFL-1 cells; assay type: cell-based, human; conditions: ChIP analysis
Summary of the method: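 HFL-1 cells crosslinked with 1% formaldehyde for 10 min at room temperature, washed in ice-cold PBS, and lysed in SDS lysis buffer (1% SDS, 10 mM EDTA, 50 mM Tris pH 8.1) with protease inhibitors. Chromatin sonicated to 500–1000 bp, then incubated overnight at 4°C with antibody or rabbit IgG. Complexes pulled down on protein G-Sepharose, washed, eluted, crosslinks reversed, proteinase K-treated.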

[19] = test system: primary mouse pulmonary fibroblasts; assay type: cell-based; conditions: 20 μM, 36 h
Summary of the method: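 Primary pulmonary fibroblasts grown out from minced mouse lung (1 mm³ explants) in DMEM with 10% FBS; medium changed every 2 days, passaged with trypsin after one week. Cells transfected with N protein plasmid, then treated with test compound at 20 µM for 36 h. α-SMA and COL1A1 measured by western blot, normalized to tubulin.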

[20] = Pharmacokinetic analysis in ICR mice; assay type: in vivo; conditions: male, mouse, plasma
Summary of the method: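 Male ICR mice (8 weeks) received a single dose of test compound: 2 mg/kg i.v., or 10 mg/kg i.p. or by oral gavage. Blood sampled at 5, 15 and 30 min and at 1, 2, 4, 8 and 24 h. Plasma obtained by centrifugation at 1,500g for 10 min, and compound content in plasma assayed.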

[21] = Body and organ weight, behavior during RMY-205 administration; assay type: in vivo, mice
[22] = test system: IL6, IL8, CCL2, CXCL10 mRNA; experiment: qRT-PCR of N protein-induced cytokine mRNA in HFL-1 cells; assay type: cell-based, human; conditions: 20 μM
[23] = molecular target: MH1 domain of Smad3 (Homo sapiens, UniProt P84022); experiment: ITC assay, binding to MH1 domain of Smad3
[24] = test system: Smad2 phosphorylation; experiment: N protein-induced Smad2 phosphorylation in HFL-1 cells; assay type: cell-based, human; conditions: 20 μM, 36 h
Summary of the method: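 HFL-1 cells transfected overnight with N protein plasmid, then exposed to test compound for 36 h (20 µM unless specified). Lysates boiled 10 min in SDS buffer, run on SDS-PAGE, transferred to PVDF and immunoblotted with ECL detection. p-Smad2 and p-Smad3 band intensities normalized to tubulin.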

[25] = test system: TβRI phosphorylation; experiment: N protein-induced TβRI phosphorylation in HFL-1 cells; assay type: cell-based, human; conditions: 10 μM, 24 h

TβRI polymerization, sequence (P36897 34-503): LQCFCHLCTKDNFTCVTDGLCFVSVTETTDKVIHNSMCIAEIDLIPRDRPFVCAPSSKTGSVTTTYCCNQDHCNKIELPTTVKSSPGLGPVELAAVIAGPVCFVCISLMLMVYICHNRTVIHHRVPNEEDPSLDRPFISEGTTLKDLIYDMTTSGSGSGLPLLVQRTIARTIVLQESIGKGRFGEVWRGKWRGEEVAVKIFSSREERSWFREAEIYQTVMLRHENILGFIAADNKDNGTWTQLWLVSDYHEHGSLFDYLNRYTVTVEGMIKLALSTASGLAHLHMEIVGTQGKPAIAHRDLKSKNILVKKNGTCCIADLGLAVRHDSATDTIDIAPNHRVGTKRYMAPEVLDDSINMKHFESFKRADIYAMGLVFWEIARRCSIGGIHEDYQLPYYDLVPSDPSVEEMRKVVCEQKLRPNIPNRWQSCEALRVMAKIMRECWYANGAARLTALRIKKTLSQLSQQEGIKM
Smad3, sequence (P84022 whole entry): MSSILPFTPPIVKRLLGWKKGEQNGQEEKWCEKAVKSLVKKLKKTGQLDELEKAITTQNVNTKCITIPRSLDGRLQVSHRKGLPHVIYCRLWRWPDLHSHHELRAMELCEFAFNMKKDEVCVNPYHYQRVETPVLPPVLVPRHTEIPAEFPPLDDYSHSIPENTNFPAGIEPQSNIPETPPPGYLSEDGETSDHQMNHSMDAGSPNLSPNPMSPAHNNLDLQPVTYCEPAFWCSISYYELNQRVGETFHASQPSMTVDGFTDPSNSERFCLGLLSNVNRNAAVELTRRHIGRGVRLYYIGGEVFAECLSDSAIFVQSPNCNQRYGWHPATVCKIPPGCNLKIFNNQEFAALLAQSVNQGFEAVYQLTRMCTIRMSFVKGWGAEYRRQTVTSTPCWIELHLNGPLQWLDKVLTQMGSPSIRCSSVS
TβRI-Smad2 interaction, sequence (Q15796 2-467 limits assumed): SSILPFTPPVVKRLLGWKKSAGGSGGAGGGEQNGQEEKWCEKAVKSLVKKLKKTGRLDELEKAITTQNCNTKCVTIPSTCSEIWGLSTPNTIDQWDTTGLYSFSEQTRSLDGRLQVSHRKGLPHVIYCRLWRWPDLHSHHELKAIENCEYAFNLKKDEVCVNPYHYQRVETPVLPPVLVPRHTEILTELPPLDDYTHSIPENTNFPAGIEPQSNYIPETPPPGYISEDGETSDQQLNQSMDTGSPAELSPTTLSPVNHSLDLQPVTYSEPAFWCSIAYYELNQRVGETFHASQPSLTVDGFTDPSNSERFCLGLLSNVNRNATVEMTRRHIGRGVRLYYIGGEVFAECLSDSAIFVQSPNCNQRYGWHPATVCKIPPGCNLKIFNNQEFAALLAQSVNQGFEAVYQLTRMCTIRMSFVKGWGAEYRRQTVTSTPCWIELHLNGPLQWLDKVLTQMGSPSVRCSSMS
MH1-MH2 interaction, sequence (P84022 10-136 limits assumed): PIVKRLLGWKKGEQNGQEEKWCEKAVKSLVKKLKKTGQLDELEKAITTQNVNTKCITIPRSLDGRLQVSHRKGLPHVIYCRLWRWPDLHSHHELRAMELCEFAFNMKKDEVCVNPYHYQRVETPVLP
MH1-MH2 interaction, sequence (P84022 232-425 partner limits assumed): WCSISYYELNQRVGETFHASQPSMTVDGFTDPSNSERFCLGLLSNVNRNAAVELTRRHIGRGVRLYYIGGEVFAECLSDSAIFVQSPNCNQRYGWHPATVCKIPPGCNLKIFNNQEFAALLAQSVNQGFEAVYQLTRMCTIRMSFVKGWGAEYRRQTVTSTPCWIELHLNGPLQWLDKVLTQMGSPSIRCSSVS
MH1 domain of Smad3, sequence (P84022 10-136 limits assumed): as the sequence (P84022 10-136 limits assumed) above
Smad2, sequence (Q15796 whole entry): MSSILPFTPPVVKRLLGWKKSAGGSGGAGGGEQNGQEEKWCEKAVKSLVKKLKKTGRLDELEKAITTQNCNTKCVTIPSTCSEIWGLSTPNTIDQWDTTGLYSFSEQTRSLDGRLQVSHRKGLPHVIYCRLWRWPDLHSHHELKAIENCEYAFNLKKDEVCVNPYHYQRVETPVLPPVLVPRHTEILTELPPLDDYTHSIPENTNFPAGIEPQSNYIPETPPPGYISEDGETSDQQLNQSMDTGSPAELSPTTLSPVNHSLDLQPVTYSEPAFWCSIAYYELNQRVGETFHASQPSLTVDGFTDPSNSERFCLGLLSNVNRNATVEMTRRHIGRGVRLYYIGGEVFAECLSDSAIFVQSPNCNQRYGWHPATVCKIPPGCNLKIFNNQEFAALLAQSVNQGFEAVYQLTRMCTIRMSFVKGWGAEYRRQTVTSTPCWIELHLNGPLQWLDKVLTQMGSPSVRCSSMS
TβRI, sequence (P36897 34-503): as the sequence (P36897 34-503) above

SMILES: O=c1c(O)c(N2CCN(Cc3ccc(Br)cc3F)CC2)oc2ccccc12 [RMY-205, 2-(4-(4-bromo-2-fluorobenzyl)piperazin-1-yl)-3-hydroxy-4H-chromen-4-one]
- recruiting THP1 macrophages and differentiated HL60 neutrophils by N protein [1]: attenuation
- N protein-induced phosphorylation of Smad3 in lung [2]: suppression
- N protein-induced secretion of CCL2, CXCL10, and IL-6 in bronchoalveolar lavage fluid [2]: suppression
- N protein-promoted infiltration of macrophages and neutrophils in the lung tissue [2]: markedly attenuated
- alveolar septal thickening, α-SMA expression and collagen deposition ([2]; intraperitoneally): alleviated alveolar septal thickening and decreased α-SMA expression and collagen deposition
- nocodazole-induced Smad3 phosphorylation [3]: inhibited
- N protein-induced phosphorylation of Smad3 ([4]; 20 μM, 36 h): inhibition
- N protein-induced Smad2/3 nuclear translocation ([5]; 20 μM): blocked
- interactions between N protein and TβRI, TβRI and TβRII, or TβRI and FKBP12 [6]: did not interfere
- Kd [7]: 8 µM
- N protein-induced TβRI polymerization ([8]; 20 μM): not influenced
- TGF-β-induced Smad3 phosphorylation and α-SMA and COL1A1 expression ([9]; HFL-1, AC16, LX-2 and human primary dermal cells, TGF-β 2 ng/mL): effectively inhibited
- inhibition of TGF-β-induced Smad3 phosphorylation and α-SMA expression, compared with (E)-SIS3 ([9]; HFL-1 cells, (E)-SIS3 3 μM): comparable with that by (E)-SIS3
- binding to Smad2 [10]: not to either Smad2 or TβRI
- N protein-induced α-SMA and COL1A1 expression levels and collagen secretion ([11]; HFL-1 cells, time- and dose-dependent manner): downregulate
- α-SMA inhibition ratio (%) ([11]; N-protein transfected HFL-1 cells, 10 μM, 24 h): 50.9 ± 14.0%
- renal fibrosis, Smad3 phosphorylation and COL1A1 expression induced by Adriamycin [12]: effectively alleviate
- recruitment of primary BMDMs and primary neutrophils [13]: abolished
- N protein-induced transactivation activity of Smad [14]: inhibited
- binding to TβRI [15]: not to either Smad2 or TβRI
- N protein-induced TβRI interaction with Smad2 [16]: not with Smad2
- interaction between MH1 and MH2 domains [17]: substantially enhance
- Smad3 binding to the promoters of genes of cytokines [18]: inhibited
- N protein-elevated mRNA of CCL2, CXCL10, and IL-6 expression and their release levels [19]: suppression
- N protein-induced α-SMA and COL1A1 expression [19]: significantly inhibited
- AUC ([20]; ip, 10 mg/kg): 2130 ng·h/mL
- AUC(0-inf) ([20]; ip, 10 mg/kg): 2130 ng·h/mL
- Cmax ([20]; ip, 10 mg/kg): 1820 ng/mL
- Tmax ([20]; ip, 10 mg/kg): 0.19 h
- bioavailability ([20]; ip, 10 mg/kg): 42.8%
- half-life ([20]; ip, 10 mg/kg): 8.26 h
- AUC ([20]; iv, 2 mg/kg): 995 ng·h/mL
- AUC(0-inf) ([20]; iv, 2 mg/kg): 995 ng·h/mL
- Vd ([20]; iv, 2 mg/kg): 3 L/kg
- clearance ([20]; iv, 2 mg/kg): 34 mL/min/kg
- half-life ([20]; iv, 2 mg/kg): 1.98 h
- AUC ([20]; po, 10 mg/kg): 1870 ng·h/mL
- AUC(0-inf) ([20]; po, 10 mg/kg): 1870 ng·h/mL
- Cmax ([20]; po, 10 mg/kg): 1040 ng/mL
- Tmax ([20]; po, 10 mg/kg): 0.33 h
- bioavailability ([20]; po, 10 mg/kg): 37.6%
- half-life ([20]; po, 10 mg/kg): 2.55 h
- weight of the mice and of various organs (heart, liver, spleen, lungs, kidneys) ([21]; 10 mg/kg for 30 days): not significantly changed
- behavior, weight of the body or various organs ([21]; during administration of RMY-205): no abnormal behavior or weight loss
- N protein-induced mRNA expression of IL6, IL8, CCL2, and CXCL10 [22]: downregulated
- Kd [23]: 13.3 µM
- N protein-induced phosphorylation of Smad2 [24]: not of Smad2

SMILES: Cc1cccc(-c2[nH]c(C(C)(C)C)nc2-c2ccc3c(c2)OCO3)n1 [SB505124, reference compound]
- N protein-induced Smad phosphorylation, nuclear translocation, and transactivation activity ([4]; 10 μM, 24 h): lost its ability to induce
- Smad2/3 localization in the presence of N protein ([5]; 10 μM): remain in the cytosol
- N protein-induced TβRI polymerization ([8]; 10 μM): could not prevent
- N protein-induced expression of α-SMA and COL1A1 ([11]; HFL-1 cells, 10 μM, 24 h): failed to elevate
- N protein-induced TβRI phosphorylation [25]: could block

SMILES: COc1cc2c(cc1OC)CN(C(=O)/C=C/c1c(-c3ccccc3)n(C)c3ncccc13)CC2 [(E)-SIS3]
- N protein-induced Smad3 activation ([4]; 3 μM, 36 h): no inhibitory effect
